ChEMBL document CHEMBL1124235, “3-Phenoxypyridine 1-oxides as anticonvulsant agents” (1988)
Active and inactive are the calls of the source. The rule behind the calls is not given here.

Legend:
Mus musculus [1] = test: Dose required to protect Mice against tonic extension produced by maximal electroshock (MES) at 30 min post administration; assay type: functional; settings: 0.5 h, read-out: MED
Outline: (§1)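 Male Swiss-Webster mice (25–32 g), with food and water before testing, were dosed ip, the compound being in water or suspended in 0.29% Methocel. Doses were counted as free base, at levels of 10, 30, 100, 300 or >300 mg/kg, with n = 5. At 30 min, 90 mA, 1 ms monophasic pulses at 100 Hz were given through ear clips for 0.2 s. Value is the lowest dose protecting ≥2 mice from tonic hind-limb extension.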

Mus musculus [2] = test: Dose at which mouse exhibited ataxia using the inverted screen procedure at 30 min post administration; assay type: functional
Outline: (§2)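 Mice (n = 5 per dose) were scored 30 min after dosing at levels of 10, 30, 100, 300 or >300 mg/kg. They were placed on an inverted wire-mesh square, and impaired mice fall off.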

Mus musculus [3] = test: Number of mice falling from an inverted wire mesh during a 1-min test period 20 min after ip administration at a dose of 100 mg/Kg in ataxia (inverted screen test); 2/9; assay type: functional
Outline: (§3)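 Mice were dosed ip and placed on an inverted wire mesh 20 min after injection, for a 1-min test. The number of mice that fell per dose group was counted, and a dash means none fell.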

Mus musculus [4] = test: Number of mice falling from an inverted wire mesh during a 1-min test period 20 min after ip administration at a dose of 10 mg/Kg in ataxia (inverted screen test); - denotes 'no animals fell'; assay type: functional, organism-based; outline: as §3
Mus musculus [5] = test: Number of mice falling from an inverted wire mesh during a 1-min test period 20 min after ip administration at a dose of 30 mg/Kg in ataxia (inverted screen test); - denotes 'no animals fell'; assay type: functional, organism-based; outline: as §3
Mus musculus [6] = test: Increase in spontaneous locomotion activity after intraperitoneal administration in mice at a dose of 10 mg/Kg; assay type: functional
Outline: (§4)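 After ip injection, spontaneous locomotor activity was recorded automatically over a 1-h period beginning 20 min after dosing, with nine or more mice per dose group. Values are percent change from saline-treated mice.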

Mus musculus [7] = test: Increase in spontaneous locomotion activity after intraperitoneal administration in mice at a dose of 100 mg/Kg; assay type: functional; outline: as §4
Mus musculus [8] = test: Increase in spontaneous locomotion activity after intraperitoneal administration in mice at a dose of 30 mg/Kg; assay type: functional; outline: as §4
Mus musculus [9] = test: Number of mice falling from an inverted wire mesh during a 1-min test period 20 min after ip administration at a dose of 100 mg/Kg in ataxia (inverted screen test); - denotes 'no animals fell'; assay type: functional, organism-based; outline: as §3
Mus musculus [10] = test: Number of mice falling from an inverted wire mesh during a 1-min test period 20 min after ip administration at a dose of 30 mg/Kg in ataxia (inverted screen test); 1/9; assay type: functional; outline: as §3
Mus musculus [11] = test: Number of mice falling from an inverted wire mesh during a 1-min test period 20 min after ip administration at a dose of 10 mg/Kg in ataxia (inverted screen test ); - denotes 'no animals fell'; assay type: functional, organism-based; outline: as §3
Mus musculus [12] = test: Number of mice falling from an inverted wire mesh during a 1-min test period 20 min after ip administration at a dose of 100 mg/Kg in ataxia (inverted screen test); 3/9; assay type: functional; outline: as §3
Mus musculus [13] = test: Dose required to protect Mice against tonic extension produced by maximal electroshock (MES) at 30 min post administration.; assay type: functional; settings: 0.5 h, read-out: MED; outline: as §1
Mus musculus [14] = test: Dose at which mouse exhibited ataxia using the inverted screen procedure at 30 min post administration.; assay type: functional; outline: as §2
Mus musculus [15] = test: Number of mice falling from an inverted wire mesh during a 1-min test period 20 min after ip administration at a dose of 20 mg/Kg in ataxia (inverted screen test); 1/12; assay type: functional; outline: as §3
Mus musculus [16] = test: Number of mice falling from an inverted wire mesh during a 1-min test period 20 min after ip administration at a dose of 40 mg/Kg in ataxia (inverted screen test); 1/12; assay type: functional; outline: as §3
Mus musculus [17] = test: Number of mice falling from an inverted wire mesh during a 1-min test period 20 min after ip administration at a dose of 60 mg/Kg in ataxia (inverted screen test); 6/12; assay type: functional; outline: as §3
Mus musculus [18] = test: Increase in spontaneous locomotion activity after intraperitoneal administration in mice at a dose of 60 mg/kg; assay type: functional; outline: as §4
Mus musculus [19] = test: Increase in spontaneous locomotion activity after intraperitoneal administration in mice at a dose of 20 mg/Kg; assay type: functional; outline: as §4
Mus musculus [20] = test: Increase in spontaneous locomotion activity after intraperitoneal administration in mice at a dose of 40 mg/kg; assay type: functional; outline: as §4
Mus musculus [21] = test: Increase in spontaneous locomotion activity after intraperitoneal administration in mice at a dose of 5 mg/Kg; assay type: functional; outline: as §4
Rattus norvegicus [22] = test: Ataxia produced by […] in rat by po administration at 1 hr post dosing; assay type: functional
Outline: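 Rats were dosed orally and checked 1.0 h afterwards. Ataxia was judged by visual (subjective) observation, not by rotarod. ED50 was calculated by probit analysis of quantal data from four dose groups of eight rats each, with 95% confidence intervals.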

Rattus norvegicus [23] = test: Anticonvulsant activity by maximal electroshock test(MES) in rat by po administration at 1 hr postdosing; assay type: functional
Mus musculus [24] = test: Ataxia produced by rotarod ataxia test (ROT) in mouse by ip administration at 0.5 hr post dosing
Mus musculus [25] = test: Ataxia produced by rotarod ataxia test (ROT) in mouse by po administration at 0.5 hr post dosing
Mus musculus [26] = test: Anticonvulsant activity by maximal electroshock test(MES) in mouse by ip administration at 0.5 hr postdosing
Mus musculus [27] = test: Anticonvulsant activity by maximal electroshock test(MES) in mouse by po administration at 0.5 hr postdosing
Mus musculus [28] = test: Increase in spontaneous locomotion activity after intraperitoneal administration in mice at 10 mg/kg; no change; assay type: functional, organism-based; design: dose 10 mg/kg; outline: as §4
Mus musculus [29] = test: Number of mice falling from an inverted wire mesh during a 1-min test period 20 min after ip administration at given dose in ataxia (inverted screen test) at 20 mg/kg; - denotes 'no animals fell'; assay type: functional, organism-based; design: dose 20 mg/kg; outline: as §3
Mus musculus [30] = test: Number of mice falling from an inverted wire mesh during a 1-min test period 20 min after ip administration at given dose in ataxia (inverted screen test) at 40 mg/kg; - denotes 'no animals fell'; assay type: functional, organism-based; design: dose 40 mg/kg; outline: as §3
Mus musculus [31] = test: Number of mice falling from an inverted wire mesh during a 1-min test period 20 min after ip administration at given dose in ataxia (inverted screen test) at 10 mg/kg; - denotes 'no animals fell'; assay type: functional, organism-based; design: dose 10 mg/kg; outline: as §3
Mus musculus [32] = test: Number of mice falling from an inverted wire mesh during a 1-min test period 20 min after ip administration at given dose in ataxia (inverted screen test) at 100 mg/kg; - denotes 'no animals fell'; assay type: functional, organism-based; design: dose 100 mg/kg; outline: as §3
Mus musculus [33] = test: Increase in spontaneous locomotion activity after intraperitoneal administration in mice; 40 mg/kg; assay type: functional; outline: as §4
Mus musculus [34] = test: Increase in spontaneous locomotion activity after intraperitoneal administration in mice; at 100 mg/kg; assay type: functional; outline: as §4
Mus musculus [35] = test: Increase in spontaneous locomotion activity after intraperitoneal administration in mice at 20 mg/kg; assay type: functional; outline: as §4

Cc1ccc(Oc2c[n+]([O-])ccc2C)cc1
minimal effective dose (Mus musculus [1]): 300 mg/kg
MAD (Mus musculus [2]): 300 mg/kg

Cc1c(Oc2ccccc2)ccc[n+]1[O-]
Activity (Mus musculus [3]): 2
Activity (Mus musculus [4]): Not toxic
Activity (Mus musculus [5]): Not toxic
Change (Mus musculus [6]): 48%
Change (Mus musculus [7]): 184%
Change (Mus musculus [8]): 25%
minimal effective dose (Mus musculus [1]): 300 mg/kg
MAD (Mus musculus [2]): 300 mg/kg

CCc1cc[n+]([O-])cc1Oc1ccccc1
minimal effective dose (Mus musculus [1]): 30 mg/kg
MAD (Mus musculus [2]): 100 mg/kg

[O-][n+]1ccc(CO)c(Oc2ccccc2)c1
minimal effective dose (Mus musculus [1]): 300 mg/kg
MAD (Mus musculus [2]): 30 mg/kg

Cc1cc(Oc2ccccc2)c[n+]([O-])c1
Activity (Mus musculus [4]): Not toxic
Activity (Mus musculus [9]): Not toxic
Activity (Mus musculus [5]): Not toxic
Change (Mus musculus [6]): 87%
Change (Mus musculus [7]): 228%
Change (Mus musculus [8]): 186%
minimal effective dose (Mus musculus [1]): 100 mg/kg
MAD (Mus musculus [2]): 300 mg/kg

[O-][n+]1cccc(Oc2ccccc2)c1
Activity (Mus musculus [10]): 1
Activity (Mus musculus [11]): Not toxic
Activity (Mus musculus [9]): Not toxic
Change (Mus musculus [6]): 19%
Change (Mus musculus [7]): 122%
Change (Mus musculus [8]): 45%
minimal effective dose (Mus musculus [1]): 100 mg/kg
MAD (Mus musculus [2]): 300 mg/kg

Cc1ccc(Oc2ccccc2)c[n+]1[O-]
Activity (Mus musculus [4]): Not toxic
Activity (Mus musculus [12]): 3
Activity (Mus musculus [5]): Not toxic
Change (Mus musculus [6]): 32%
Change (Mus musculus [7]): 134%
Change (Mus musculus [8]): 96%
minimal effective dose (Mus musculus [13]): 100 mg/kg
MAD (Mus musculus [14]): 300 mg/kg

OCc1ccncc1Oc1ccccc1
minimal effective dose (Mus musculus [1]): 300 mg/kg
MAD (Mus musculus [2]): 300 mg/kg

Cc1cc[n+]([O-])cc1Oc1ccc(Cl)cc1
minimal effective dose (Mus musculus [1]): 100 mg/kg
MAD (Mus musculus [2]): 100 mg/kg

N#Cc1cc[n+]([O-])cc1Oc1ccccc1
minimal effective dose (Mus musculus [1]): 300 mg/kg
MAD (Mus musculus [2]): 300 mg/kg

Cc1cc[n+]([O-])cc1Oc1ccccc1
Activity (Mus musculus [4]): Not toxic
Activity (Mus musculus [15]): 1
Activity (Mus musculus [16]): 1
Activity (Mus musculus [17]): 6
Change (Mus musculus [18]): 63%
Change (Mus musculus [6]): 55%
Change (Mus musculus [19]): 75%
Change (Mus musculus [20]): 92%
Change (Mus musculus [21]): 12%
minimal effective dose (Mus musculus [1]): 30 mg/kg
MAD (Mus musculus [2]): 100 mg/kg
ED50 (Rattus norvegicus [22]): 75 mg/kg
ED50 (Rattus norvegicus [23]): 11 mg/kg
ED50 (Mus musculus [24]): 76 mg/kg
ED50 (Mus musculus [25]): 300 mg/kg
ED50 (Mus musculus [26]): 23 mg/kg
ED50 (Mus musculus [27]): 85 mg/kg

[O-][n+]1ccc(C2CCCCC2)c(Oc2ccccc2)c1
minimal effective dose (Mus musculus [1]): > 300 mg/kg
MAD (Mus musculus [2]): 300 mg/kg

O=S(=O)(O)O.c1ccc(Oc2cccnc2)cc1
Activity (Mus musculus [28]): inactive
Activity (Mus musculus [29]): Not toxic
Activity (Mus musculus [30]): Not toxic
Activity (Mus musculus [31]): Not toxic
Activity (Mus musculus [32]): Not toxic
Change (Mus musculus [33]): 53%
Change (Mus musculus [34]): 15%
Change (Mus musculus [35]): 28%
minimal effective dose (Mus musculus [1]): 100 mg/kg
MAD (Mus musculus [2]): 300 mg/kg

COc1ccc(Oc2c[n+]([O-])ccc2C)cc1
minimal effective dose (Mus musculus [1]): 300 mg/kg
MAD (Mus musculus [2]): 300 mg/kg

CC(C)(C)c1cc[n+]([O-])cc1Oc1ccccc1
minimal effective dose (Mus musculus [1]): 30 mg/kg
MAD (Mus musculus [2]): 100 mg/kg

O=Cc1cc[n+]([O-])cc1Oc1ccccc1
minimal effective dose (Mus musculus [1]): 300 mg/kg
MAD (Mus musculus [2]): >300 mg/kg

O=C(O)c1cc[n+]([O-])cc1Oc1ccccc1
minimal effective dose (Mus musculus [1]): > 300 mg/kg
MAD (Mus musculus [2]): >300 mg/kg

O=c1c2ccccc2oc2c[n+]([O-])ccc12
minimal effective dose (Mus musculus [1]): > 300 mg/kg
MAD (Mus musculus [2]): 300 mg/kg

CC(C)c1cc[n+]([O-])cc1Oc1ccccc1
minimal effective dose (Mus musculus [1]): 30 mg/kg
MAD (Mus musculus [2]): 100 mg/kg

[O-][n+]1ccc(Cl)c(Oc2ccccc2)c1
minimal effective dose (Mus musculus [1]): > 300 mg/kg
MAD (Mus musculus [2]): 300 mg/kg

c1ccc2c(c1)Cc1ccncc1O2
minimal effective dose (Mus musculus [1]): 100 mg/kg
MAD (Mus musculus [2]): 300 mg/kg
